Assay results reported in ChEMBL document CHEMBL4373727, “Thienopyrimidinone Derivatives That Inhibit Bacterial tRNA (Guanine37-N1)-Methyltransferase (TrmD) by Restructuring the Active Site with a Tyrosine-Flipping Mechanism” (J Med Chem, 2019).
Converted amounts (≈) assume the structure as drawn. The source made the active and inactive calls. Unless noted, the rule behind the calls is not given here.

Tests used:
Escherichia coli [1] = test: Antibacterial activity against Escherichia coli BW25113 incubated for 24 hrs by serial broth microdilution method; format: functional, organism-based
In short: (§1)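 Log-phase cultures from four colonies grown overnight at 37 °C, inoculated at ~5×10^5 cells/mL in cation-adjusted Mueller–Hinton broth with serially diluted compound. Grown 24 h at 37 °C, then OD600 read. MIC50/MIC90 are the concentrations giving 50%/90% growth inhibition relative to drug-free controls. Two independent experiments in duplicate.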

Acinetobacter baumannii [2] = test: Bactericidal activity against Acinetobacter baumannii ATCC 17961 assessed as reduction in CFU at 1 to 4 times MIC90 incubated for 24 hrs; format: functional; details: ATCC 17961, 24 h, read-out: MBC99.9
Salmonella enteritidis [3] = test: Antibacterial activity against Salmonella enteritidis ATCC 13076 incubated for 24 hrs by serial broth microdilution method; format: functional; details: Salmonella enterica subsp. enterica serovar Enteritidis; in short: as §1
Enterococcus faecalis [4] = test: Bactericidal activity against Enterococcus faecalis ATCC 51299 assessed as reduction in CFU at 1 to 4 times MIC90 incubated for 24 hrs; format: functional, organism-based
Acinetobacter baumannii [5] = test: Antibacterial activity against Acinetobacter baumannii ATCC 17961 incubated for 24 hrs by serial broth microdilution method; format: functional; details: ATCC 17961, 24 h; in short: as §1
Enterococcus faecalis [6] = test: Antibacterial activity against Enterococcus faecalis ATCC 51299 incubated for 24 hrs by serial broth microdilution method; format: functional, organism-based
In short: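 Broth microdilution in brain heart infusion broth, ~5×10^5 cells/mL log-phase inoculum, serial compound dilutions, 24 h at 37 °C, OD600 read-out. MIC50/MIC90 are the concentrations giving 50%/90% growth inhibition relative to drug-free controls. Two independent experiments in duplicate.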

[7] = test system: Mycolicibacterium smegmatis; test: Antibacterial activity against Mycolicibacterium smegmatis MC2 155 incubated for 24 hrs by serial broth microdilution method; format: functional; details: MC2 155, 24 h
In short: (§2)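 Growth read by OD600. MRSA in cation-adjusted Mueller–Hinton broth, M. smegmatis in complete 7H9. MIC50 and MIC90 are 50% and 90% growth inhibition versus drug-free controls. Two independent experiments, each in duplicate.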

Erythrocyte = test: Hemolytic activity in human RBC at 100 uM measured after 1 hr; format: ADME, cell-based
In short: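 Fresh human RBCs were PBS-washed and resuspended to OD600 24, then mixed 1:1 by volume with compound serially diluted in PBS. Incubated 1 h at 37 °C without shaking and centrifuged at 1000g for 15 min. Triton X-100 served as positive control. Run in triplicate.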

[8] = test system: Mycobacterium tuberculosis; test: Bactericidal activity against Mycobacterium tuberculosis H37Rv assessed as reduction in CFU at 1 to 4 times MIC90 incubated for 7 days; format: functional; details: 168 h, read-out: MBC99.9
In short: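 Then plated on complete 7H10 agar for CFU. Inoculum plated at time zero. MBC99.9 is a 1000-fold CFU reduction versus the time-zero inoculum.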

Salmonella enteritidis [9] = test: Bactericidal activity against Salmonella enteritidis ATCC 13076 assessed as reduction in CFU at 1 to 4 times MIC90 incubated for 24 hrs; format: functional; details: Salmonella enterica subsp. enterica serovar Enteritidis
Pseudomonas aeruginosa [10] = test: Bactericidal activity against Pseudomonas aeruginosa PA14 assessed as reduction in CFU at 1 to 4 times MIC90 incubated for 24 hrs; format: functional, organism-based
Staphylococcus aureus [11] = test: Bactericidal activity against methicillin-resistant Staphylococcus aureus ATCC 43300 assessed as reduction in CFU at 1 to 4 times MIC90 incubated for 24 hrs; format: functional; details: ATCC 43300, 24 h, read-out: MBC99.9
Escherichia coli [12] = test: Bactericidal activity against Escherichia coli BW25113 assessed as reduction in CFU at 1 to 4 times MIC90 incubated for 24 hrs; format: functional, organism-based
[13] = test system: Mycolicibacterium smegmatis; test: Bactericidal activity against Mycolicibacterium smegmatis MC2 155 assessed as reduction in CFU at 1 to 4 times MIC90 incubated for 24 hrs; format: functional; details: MC2 155, 24 h, read-out: MBC99.9
Klebsiella pneumoniae [14] = test: Antibacterial activity against Klebsiella pneumoniae ATCC 13883 incubated for 24 hrs by serial broth microdilution method; format: functional, organism-based; in short: as §1
[15] = molecular target: T1, tRNA (guanine-N(1)-)-methyltransferase (Pseudomonas aeruginosa (strain ATCC 15692 / DSM 22644 / CIP 104116 / JCM14847 / LMG 12228 / 1C / PRS 101 / PAO1), UniProt Q9HXQ1); test: Inhibition of Pseudomonas aeruginosa tRNA (guanine(37)-N1)-methyltransferase (Leu5 to Asp25 residues) expressed in Escherichia coli BL21 (DE3) Rosetta T1R cells assessed as reduction in S-adenosyl-L-homocysteine production preincubated for 15 mins followed by 1.5 uM of tRNALeu(CAG) substrate and SAM addition and measured after 45 mins by MTase-Glo assay
T1 sequence (Q9HXQ1 whole entry): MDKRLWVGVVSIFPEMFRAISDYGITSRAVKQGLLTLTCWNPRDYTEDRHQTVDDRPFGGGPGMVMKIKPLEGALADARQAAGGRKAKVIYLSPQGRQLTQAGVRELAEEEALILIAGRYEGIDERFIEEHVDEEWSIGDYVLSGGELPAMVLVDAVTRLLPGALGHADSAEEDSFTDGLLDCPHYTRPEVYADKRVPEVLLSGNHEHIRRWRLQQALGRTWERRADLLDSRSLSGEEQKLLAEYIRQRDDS
In short: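 MTase-Glo luminescence assay. 8 nM TrmD preincubated 15 min at ambient temperature with serially diluted inhibitor (0–500 μM) in 50 mM Tris-HCl pH 8.0, 80 mM NaCl, 1 mM MgCl2, 0.5 mM DTT, 0.01% Triton X-100. Reaction with 2 μM SAM and tRNALeu(CAG), 45 min at 37 °C. Detection 30 min in the dark, SAH read against a standard curve. IC50 by nonlinear regression. Two independent experiments in duplicate.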

Pseudomonas aeruginosa [16] = test: Antibacterial activity against Pseudomonas aeruginosa PA14 incubated for 24 hrs by serial broth microdilution method; format: functional, organism-based; in short: as §1
Staphylococcus aureus [17] = test: Antibacterial activity against methicillin-resistant Staphylococcus aureus ATCC 43300 incubated for 24 hrs by serial broth microdilution method; format: functional; details: ATCC 43300, 24 h; in short: as §2
[18] = test system: Mycobacterium tuberculosis; test: Antibacterial activity against Mycobacterium tuberculosis ATCC 27294 at 100 uM incubated for 7 days; format: functional, organism-based
Klebsiella pneumoniae [19] = test: Bactericidal activity against Klebsiella pneumoniae ATCC 13883 assessed as reduction in CFU at 1 to 4 times MIC90 incubated for 24 hrs; format: functional, organism-based
[20] = test system: Mycolicibacterium smegmatis; test: Antibacterial activity against Mycolicibacterium smegmatis MC2 155 at 100 uM incubated for 24 hrs; format: functional, organism-based
In short: (§3)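 Single-concentration growth screen: 100 μM test compound with log-phase bacteria at about 5×10^5 cells/mL. Incubation 24 h at 37 °C. Growth read by OD600 and given as percent of untreated control. MRSA was grown in cation-adjusted Mueller–Hinton broth. M. smegmatis was grown in complete Middlebrook 7H9. Ampicillin and kanamycin served as positive controls.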

Staphylococcus aureus [21] = test: Antibacterial activity against methicillin-resistant Staphylococcus aureus ATCC 43300 at 100 uM incubated for 24 hrs; format: functional, organism-based; in short: as §3
Streptococcus pneumoniae [22] = test: Antibacterial activity against Streptococcus pneumoniae ATCC 49619 at 100 uM incubated for 24 hrs; format: functional, organism-based
In short: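 Single 100 μM screen in MH medium with 3% defibrinated sheep blood at 37 °C under 5% CO2, ~5×10^5 cells/mL, 24 h.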

Streptococcus pneumoniae [23] = test: Bactericidal activity against Streptococcus pneumoniae ATCC 49619 assessed as reduction in CFU at 1 to 4 times MIC90 incubated for 24 hrs; format: functional; details: ATCC 49619, 24 h, read-out: MBC99.9
Enterococcus faecalis [24] = test: Antibacterial activity against Enterococcus faecalis ATCC 51299 at 100 uM incubated for 24 hrs; format: functional, organism-based
In short: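 Single-concentration screen in brain heart infusion broth. Log-phase cells at ~5×10^5 cells/mL were grown with 100 μM compound for 24 h at 37 °C. Growth was read as OD600 and expressed as a percentage of untreated wells. DMSO and blank controls were included.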

Streptococcus pneumoniae [25] = test: Antibacterial activity against Streptococcus pneumoniae ATCC 49619 incubated for 24 hrs by serial broth microdilution method; format: functional; details: ATCC 49619, 24 h
In short: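 Cultured in MH medium plus 3% defibrinated sheep blood at 37 °C, 5% CO2. Log-phase inoculum ~5×10^5 cells/mL was exposed to serial compound dilutions for 24 h. MIC50/MIC90 are relative to drug-free controls. Two independent experiments in duplicate.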

[26] = test system: Mycobacterium tuberculosis; test: Antibacterial activity against Mycobacterium tuberculosis ATCC 27294 incubated for 7 days by broth dilution method; format: functional; details: ATCC 27294, 168 h
In short: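 M. tuberculosis ATCC 27294 in complete 7H9 with 0.05% Tween 80, 0.5% glycerol and 10% ADC. Mid-log cells adjusted to OD600 0.1 and added 1:1 to 2-fold serial compound dilutions (highest 100 μM). Incubated 7 d at 37 °C with shaking at 80 rpm, then OD600 read. Isoniazid positive control. MIC50/MIC90 versus drug-free controls. Biological duplicates.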

CCCCCCCCCCNCc1ccc(CNC(=O)c2csc3nc[nH]c(=O)c23)cc1
MIC50 (Escherichia coli [1]): inactive
MIC90 (Escherichia coli [1]): inactive
MBC (Acinetobacter baumannii [2]): > 100 µM
MIC50 (Salmonella enteritidis [3]): inactive
MIC90 (Salmonella enteritidis [3]): inactive
MBC99.9 (Enterococcus faecalis [4]): inactive
MIC50 (Acinetobacter baumannii [5]): > 100 µM
MIC90 (Acinetobacter baumannii [5]): > 100 µM
MIC50 (Enterococcus faecalis [6]): inactive
MIC90 (Enterococcus faecalis [6]): inactive
MIC50 [7]: 13 µM (≈ 5.91 µg/mL)
MIC90 [7]: 18 µM (≈ 8.18 µg/mL)
Activity (Erythrocyte): Non-Toxic
MBC [8]: 75 µM (≈ 34.1 µg/mL)
MBC99.9 (Salmonella enteritidis [9]): inactive
MBC99.9 (Pseudomonas aeruginosa [10]): inactive
MBC (Staphylococcus aureus [11]): 34 µM (≈ 15.5 µg/mL)
MBC99.9 (Escherichia coli [12]): inactive
MBC [13]: 36 µM (≈ 16.4 µg/mL)
MIC50 (Klebsiella pneumoniae [14]): inactive
MIC90 (Klebsiella pneumoniae [14]): inactive
IC50 [15]: 25 nM
MIC50 (Pseudomonas aeruginosa [16]): inactive
MIC90 (Pseudomonas aeruginosa [16]): inactive
MIC50 (Staphylococcus aureus [17]): 6 µM (≈ 2.73 µg/mL)
MIC90 (Staphylococcus aureus [17]): 8.5 µM (≈ 3.86 µg/mL)
Activity [18]: Active
MBC99.9 (Klebsiella pneumoniae [19]): inactive
Activity [20]: Active
Activity (Staphylococcus aureus [21]): Active
Activity (Streptococcus pneumoniae [22]): Active
MBC (Streptococcus pneumoniae [23]): > 100 µM
Activity (Enterococcus faecalis [24]): Active
MIC50 (Streptococcus pneumoniae [25]): 34 µM (≈ 15.5 µg/mL)
MIC90 (Streptococcus pneumoniae [25]): 56 µM (≈ 25.5 µg/mL)
MIC50 [26]: 22 µM (≈ 10 µg/mL)
MIC90 [26]: 43 µM (≈ 19.5 µg/mL)
